Source: PMC6777294 (ACS Omega, 2019)
Like-named read-outs stand apart in the source and are kept apart here.

What was measured:
hMAO-A [1] = biological target: T1, hMAO-A (Homo sapiens, UniProt P21397); experiment: biochemical; settings: Table 2; for IC50: IC50 (μM) hMAO-A (n = 3), log dose inhibition curve, mean ± SD of triplicate; for SI (selective index): ratio of hMAO-B IC50/hMAO-A IC50
T1 sequence (P21397 1-527): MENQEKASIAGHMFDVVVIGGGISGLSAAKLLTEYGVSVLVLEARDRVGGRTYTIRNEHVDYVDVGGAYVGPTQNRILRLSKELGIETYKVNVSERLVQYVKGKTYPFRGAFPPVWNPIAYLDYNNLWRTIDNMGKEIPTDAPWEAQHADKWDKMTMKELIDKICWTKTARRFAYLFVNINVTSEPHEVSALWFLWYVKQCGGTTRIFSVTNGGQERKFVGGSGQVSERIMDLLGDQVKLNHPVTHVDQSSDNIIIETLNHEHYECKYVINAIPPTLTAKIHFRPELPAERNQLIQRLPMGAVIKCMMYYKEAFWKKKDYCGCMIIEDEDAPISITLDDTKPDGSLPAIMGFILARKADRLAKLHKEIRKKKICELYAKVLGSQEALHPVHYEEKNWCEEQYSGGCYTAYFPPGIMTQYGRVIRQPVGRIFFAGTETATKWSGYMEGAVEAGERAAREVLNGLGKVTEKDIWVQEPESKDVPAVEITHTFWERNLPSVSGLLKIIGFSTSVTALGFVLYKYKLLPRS

hMAO-B [2] = biological target: T2, hMAO-B (Homo sapiens, UniProt P27338); experiment: In vitro human MAO inhibitory assay; format: biochemical
T2 sequence (P27338 1-520): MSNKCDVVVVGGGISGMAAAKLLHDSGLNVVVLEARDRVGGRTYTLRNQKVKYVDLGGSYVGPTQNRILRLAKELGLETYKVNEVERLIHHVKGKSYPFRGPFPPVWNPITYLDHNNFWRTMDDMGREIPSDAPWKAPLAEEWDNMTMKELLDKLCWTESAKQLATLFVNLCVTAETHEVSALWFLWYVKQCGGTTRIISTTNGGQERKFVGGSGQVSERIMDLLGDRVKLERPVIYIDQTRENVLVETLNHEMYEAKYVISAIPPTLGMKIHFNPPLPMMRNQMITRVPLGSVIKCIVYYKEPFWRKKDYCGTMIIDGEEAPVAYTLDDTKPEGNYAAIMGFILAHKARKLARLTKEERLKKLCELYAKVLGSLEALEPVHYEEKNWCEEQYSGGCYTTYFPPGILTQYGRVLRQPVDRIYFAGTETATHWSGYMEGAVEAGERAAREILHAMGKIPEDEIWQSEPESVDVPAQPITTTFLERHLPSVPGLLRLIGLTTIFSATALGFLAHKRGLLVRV

hMAO-A [3] = biological target: T1, hMAO-A; experiment: Enzyme kinetics of hMAO-A inhibition; format: biochemical; settings: for inhibition type: hMAO-A, determined by Lineweaver–Burk plot
Outline: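 hMAO-A activity was measured with the chemiluminescent MAO-Glo kit assay. Reactions ran at three MAO substrate concentrations (320, 160 and 80 μM), with or without test compound. Michaelis–Menten and Lineweaver–Burk plots gave Km, Vmax and inhibition mode. Ki came from secondary plots: Kic for inhibitor binding free enzyme, Kiu for binding the enzyme–substrate complex.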

rat MAO enzyme = settings: cited from earlier work
mouse liver MAO enzyme = settings: cited from earlier work
hMAO-B [4] = biological target: T2, hMAO-B; experiment: Enzyme kinetics of hMAO-B inhibition; format: biochemical
Outline: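 For hMAO-B, chemiluminescent MAO-Glo kit reactions were set up at three MAO substrate levels (32, 16 and 8 μM), with or without test compound. Inhibition mode, Km and Vmax were read from Michaelis–Menten and Lineweaver–Burk plots. Secondary plots gave Ki: Kic for inhibitor binding free enzyme, Kiu for binding the enzyme–substrate complex.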

hMAO-A [5] = biological target: T1, hMAO-A; settings: data reproduced from recent publication ref 32; cited from earlier work

Row | Structure (SMILES) | IC50 (hMAO-A [1]) | IC50 (hMAO-B [2]) | activity against rat MAO enzyme (rat MAO enzyme) | further results
1 | O=C1c2cccc(O)c2C(=O)c2c(O)cccc21 [1,8-dihydroxyanthraquinone] |  |  | inactive | 
2 | COc1cc(O)c2c(c1)C(=O)c1cc(C)cc(O)c1C2=O [Compound 2, physcion] | > 400 µM | > 400 µM | inactive | 
3 | O=C(O)c1cc(O)c2c(c1)C(=O)c1cccc(O)c1C2=O [rhein] |  |  | inactive | 
4 | Cc1cc(O)c2c(c1)C(=O)c1cccc(O)c1C2=O [Compound 1, chrysophanol] | > 400 µM | > 400 µM | inactive | 
5 | COc1c(O)c(C)cc2c1C(=O)c1c(O)cccc1C2=O [Compound 4, obtusifolin] | 31.8 ± 0.6 µM | > 400 µM |  | 
6 | COc1cc(O)c2c(O)c3c(=O)cc(C)oc3cc2c1 [Compound 13, rubrofusarin] |  | 91.4 ± 1.31 µM |  | SI (selective index) (hMAO-A [1]): 15.49; Kiu (binding constant of inhibitor with enzyme–substrate complex) (hMAO-A [5]): 4.22; inhibition type (hMAO-A [5]): mixed-type

Now from value to compound, other results behind:

Row | IC50 (hMAO-A [1]) | IC50 (hMAO-B [2]) | Structure (SMILES) | activity against rat MAO enzyme (rat MAO enzyme) | further results
7 | 2.47 ± 0.14 µM | > 400 µM | O=C1c2cccc(O)c2C(=O)c2c(O)cc(CO)cc21 [Compound 9, aloe-emodin] | inactive | Ki (hMAO-A [3]): 0.5 µM; inhibition type (hMAO-A [3]): competitive
8 | 23.3 ± 1.46 µM | 54.7 ± 0.74 µM | Cc1cc(O)c2c(c1)C(=O)c1cc(O)cc(O)c1C2=O [Compound 10, emodin] | inactive | IC50 (mouse liver MAO enzyme): 37 µM
9 | 27.2 ± 0.85 µM | 174 ± 1.86 µM | COc1c(O)cc2c(c1O)C(=O)c1c(cc(C)c(O)c1OC)C2=O [Compound 5, aurantio-obtusin] |  | SI (selective index) (hMAO-A [1]): 6.40
10 | 328 ± 10.2 µM | > 400 µM | COc1cc2c(c(OC)c1OC)C(=O)c1c(cc(C)c(O)c1OC)C2=O [Compound 6, chryso-obtusin] |  | 
11 | 0.17 ± 0.01 µM | 10.6 ± 0.28 µM | COc1cc(O)cc2c1C(=O)c1c(O)cc(C)cc1C2=O [Compound 12, questin] |  | Ki (hMAO-A [3]): 0.13 µM; inhibition type (hMAO-A [3]): competitive; Ki (hMAO-B [4]): 4.14 µM; inhibition type (hMAO-B [4]; hMAO-B, determined by Lineweaver–Burk plot): competitive
